Assay results as given in ChEMBL document CHEMBL3244008, “Design of species- or isozyme-specific enzyme inhibitors. 2. Differences between a bacterial and a mammalian thymidine kinase in the effect of thymidine substituents on affinity for the thymidine site” (J Med Chem, 1979).
Active and inactive are the calls of the source. The rule behind the calls is not given here.

Assays:
Escherichia coli B [1] = assay: Inhibition of Escherichia coli B thymidine kinase using [2-14C]-thymidine as substrate assessed as formation of [14C]-TMP at 8 mM after 10 mins by liquid scintillation spectrometric analysis relative to control
In short: (§1)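 E. coli thymidine kinase (fraction V, purified from frozen cells; 7.2 × 10⁻⁶ units per assay) in Tris-HCl 71 mM, MgCl2 2.85 mM, MnCl2 0.71 mM, ATP 5.7 mM, BSA and [2-14C]thymidine 82 μM with test compound. The mixture was held at 37 °C for 10 min, then boiled. [14C]TMP was resolved by paper electrophoresis (pH 7.6) and scintillation-counted, with the unincubated blank subtracted.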

Escherichia coli B [2] = assay: Inhibition of Escherichia coli B thymidine kinase using [2-14C]-thymidine as substrate assessed as formation of [14C]-TMP at 4 mM after 10 mins by liquid scintillation spectrometric analysis relative to control; in short: as §1
Escherichia coli B [3] = assay: Inhibition of Escherichia coli B thymidine kinase using [2-14C]-thymidine as substrate assessed as formation of [14C]-TMP at 0.5 mM after 10 mins by liquid scintillation spectrometric analysis relative to control; in short: as §1
Escherichia coli B [4] = assay: Inhibition of Escherichia coli B thymidine kinase using [2-14C]-thymidine as substrate assessed as formation of [14C]-TMP at 1 mM after 10 mins by liquid scintillation spectrometric analysis relative to control; in short: as §1
[5] = Competitive inhibition of Escherichia coli B thymidine kinase using [2-14C]-thymidine as substrate assessed as formation of [14C]-TMP after 10 mins by Lineweaver-Burk double reciprocal plot analysis; conditions: read-out: Ki(app)
In short: (§2)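 Fraction V E. coli thymidine kinase was assayed with MgATP 5.7 mM and Mg/Mn salts in Tris-HCl at 37 °C for 10 min, reading [14C]TMP after electrophoresis. Four or more thymidine levels (20–160 μM) were used at each of two inhibitor levels plus an inhibitor-free control, all in duplicate. Ki (competitive) or I50 (noncompetitive) came from replots of Lineweaver-Burk slopes against inhibitor concentration, reproducible to ±7%.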

Escherichia coli B [6] = assay: Activation of Escherichia coli B thymidine kinase using [2-14C]-thymidine as substrate assessed as formation of [14C]-TMP at 0.1 mM after 10 mins by liquid scintillation spectrometric analysis relative to control; in short: as §1
Escherichia coli B [7] = assay: Activation of Escherichia coli B thymidine kinase using [2-14C]-thymidine as substrate assessed as formation of [14C]-TMP at 8 mM after 10 mins by liquid scintillation spectrometric analysis relative to control; in short: as §1
Escherichia coli B [8] = assay: Activation of Escherichia coli B thymidine kinase using [2-14C]-thymidine as substrate assessed as formation of [14C]-TMP at 2 mM after 10 mins by liquid scintillation spectrometric analysis relative to control; in short: as §1
Escherichia coli B [9] = assay: Non-competitive inhibition of Escherichia coli B thymidine kinase using [2-14C]-thymidine as substrate assessed as formation of [14C]-TMP at 16 mM after 10 mins by Lineweaver-Burk double reciprocal plot analysis
Escherichia coli B [10] = assay: Inhibition of Escherichia coli B thymidine kinase using [2-14C]-thymidine as substrate assessed as formation of [14C]-TMP at 16 mM after 10 mins by liquid scintillation spectrometric analysis relative to control; in short: as §1
[11] = Non-competitive inhibition of Escherichia coli B thymidine kinase using [2-14C]-thymidine as substrate assessed as formation of [14C]-TMP after 10 mins by Lineweaver-Burk double reciprocal plot analysis; conditions: read-out: I50; in short: as §2
Escherichia coli B [12] = assay: Inhibition of Escherichia coli B thymidine kinase using [2-14C]-thymidine as substrate assessed as formation of [14C]-TMP at 2 mM after 10 mins by liquid scintillation spectrometric analysis relative to control; in short: as §1
Escherichia coli B [13] = assay: Activation of Escherichia coli B thymidine kinase using [2-14C]-thymidine as substrate assessed as formation of [14C]-TMP at 0.5 mM after 10 mins by liquid scintillation spectrometric analysis relative to control; in short: as §1
Escherichia coli B [14] = assay: Activation of Escherichia coli B thymidine kinase using [2-14C]-thymidine as substrate assessed as formation of [14C]-TMP at 1 mM after 10 mins by liquid scintillation spectrometric analysis relative to control; in short: as §1
Escherichia coli B [15] = assay: Activity of Escherichia coli B thymidine kinase assessed as [14C]-TMP formation at 775 uM after 1 hr by liquid scintillation spectrometric analysis relative to thymidine; conditions: tested as the 14C-labelled form
Escherichia coli B [16] = assay: Activity of Escherichia coli B thymidine kinase assessed as [14C]-TMP formation at 500 uM after 1 hr by liquid scintillation spectrometric analysis; conditions: tested as the 14C-labelled form
Escherichia coli B [17] = assay: Activity of Escherichia coli B thymidine kinase assessed as [14C]-TMP formation at 450 uM after 1 hr by liquid scintillation spectrometric analysis; conditions: tested as the 14C-labelled form

CCNC[C@H]1O[C@@H](n2cc(C)c(=O)[nH]c2=O)C[C@@H]1O
inhibition (Escherichia coli B [1]): 36%
inhibition (Escherichia coli B [2]): 28%

NCc1cn([C@H]2C[C@H](O)[C@@H](CO)O2)c(=O)[nH]c1=O
inhibition (Escherichia coli B [3]): 14%
inhibition (Escherichia coli B [4]): 25%

Cc1cn([C@H]2C[C@H](O)[C@@H](CN)O2)c(=O)[nH]c1=O
Ki [5]: 320 µM

CC[S+]([O-])C[C@H]1O[C@@H](n2cc(C)c(=O)[nH]c2=O)C[C@@H]1O (stereo partly specified)
Activity (Escherichia coli B [6]): -5%
Activity (Escherichia coli B [7]): 22%
Activity (Escherichia coli B [8]): -4%

CCOC1N([C@H]2C[C@H](O)[C@@H](CO)O2)C(=O)NC(=O)C1(C)Br (single isomer, unassigned; less polar)
inhibition (Escherichia coli B [9]): inactive
inhibition (Escherichia coli B [10]): 0%

CCS[C@H]1C[C@H](n2cc(C)c(=O)[nH]c2=O)O[C@@H]1CO
IC50 [11]: 320 µM

O=c1ccn([C@@H]2O[C@H](CO)[C@@H](O)[C@H]2O)c(=O)[nH]1 [URIDINE]
IC50 [11]: 47500 µM

N#Cc1cn([C@H]2C[C@H](O)[C@@H](CO)O2)c(=O)[nH]c1=O
inhibition (Escherichia coli B [3]): 23%
inhibition (Escherichia coli B [12]): 40%

CC(=O)N(C)CCCCCCN(C)C[C@H]1O[C@@H](n2cc(C)c(=O)[nH]c2=O)C[C@@H]1O
inhibition (Escherichia coli B [4]): 14%
inhibition (Escherichia coli B [12]): 14%

Nc1cn([C@H]2C[C@H](O)[C@@H](CO)O2)c(=O)[nH]c1=O
IC50 [11]: 28000 µM

CCCn1c(=O)ccn([C@H]2C[C@H](O)[C@@H](CO)O2)c1=O
inhibition (Escherichia coli B [3]): 18%
inhibition (Escherichia coli B [4]): 35%

CCn1c(=O)c(C)cn([C@H]2C[C@H](O)[C@@H](CO)O2)c1=O
IC50 [11]: 1250 µM
inhibition (Escherichia coli B [3]): 30%
inhibition (Escherichia coli B [4]): 44%

CCOC1N([C@H]2C[C@H](O)[C@@H](CO)O2)C(=O)NC(=O)C1(C)Br (single isomer, unassigned)
inhibition (Escherichia coli B [9]): inactive
inhibition (Escherichia coli B [12]): 11%
inhibition (Escherichia coli B [10]): 17%

CC(=O)N(C)CCCCN(C)C[C@H]1O[C@@H](n2cc(C)c(=O)[nH]c2=O)C[C@@H]1O
inhibition (Escherichia coli B [4]): 14%
inhibition (Escherichia coli B [12]): 14%

Cc1cn([C@H]2C[C@H](O)[C@@H](C[S+]([O-])CCC(=O)O)O2)c(=O)[nH]c1=O (stereo partly specified)
Activity (Escherichia coli B [6]): -2%
Activity (Escherichia coli B [7]): 65%
Activity (Escherichia coli B [8]): 42%
Activity (Escherichia coli B [13]): -1%

Cc1cn([C@H]2C[C@H](O)[C@@H](CSCCO)O2)c(=O)[nH]c1=O
Activity (Escherichia coli B [8]): 25%
Activity (Escherichia coli B [13]): 15%
Activity (Escherichia coli B [14]): 28%

CCn1c(=O)ccn([C@H]2C[C@H](O)[C@@H](CO)O2)c1=O
inhibition (Escherichia coli B [3]): 12%
inhibition (Escherichia coli B [4]): 22%

CCCCNC[C@H]1O[C@@H](n2cc(C)c(=O)[nH]c2=O)C[C@@H]1O
inhibition (Escherichia coli B [3]): 9%
inhibition (Escherichia coli B [12]): 12%

CCCn1c(=O)c(C)cn([C@H]2C[C@H](O)[C@@H](CO)O2)c1=O
inhibition (Escherichia coli B [3]): 28%
inhibition (Escherichia coli B [4]): 39%

CC(=O)NCC(O)[C@H]1O[C@@H](n2cc(C)c(=O)[nH]c2=O)C[C@@H]1O (stereo in doubt; 4a)
Ki [5]: 1250 µM

Cc1cn([C@H]2C[C@H](O)[C@@H](CSCCC(=O)O)O2)c(=O)[nH]c1=O
Activity (Escherichia coli B [6]): 120%
Activity (Escherichia coli B [7]): 106%
Activity (Escherichia coli B [8]): 125%
Activity (Escherichia coli B [13]): 126%

CC(=O)NCc1cn([C@H]2C[C@H](O)[C@@H](CO)O2)c(=O)[nH]c1=O
Activity (Escherichia coli B [15]): < 0.021%

Nc1ccn([C@H]2C[C@H](O)[C@@H](CO)O2)c(=O)n1
inhibition (Escherichia coli B [3]): 0%
inhibition (Escherichia coli B [12]): 0%

CC(=O)NCCC(=O)Nc1cn([C@H]2C[C@H](O)[C@@H](CO)O2)c(=O)[nH]c1=O
inhibition (Escherichia coli B [3]): 0%
inhibition (Escherichia coli B [12]): 0%

CC(=O)NCC(O)[C@H]1O[C@@H](n2cc(C)c(=O)[nH]c2=O)C[C@@H]1O (stereo partly specified)
Activity (Escherichia coli B [16]): inactive
Activity (Escherichia coli B [17]): inactive

CC(=O)NC[C@H]1O[C@@H](n2cc(C)c(=O)[nH]c2=O)C[C@@H]1O
inhibition (Escherichia coli B [3]): 0%
inhibition (Escherichia coli B [4]): 0%

CC(=O)N(C)CCN(C)C[C@H]1O[C@@H](n2cc(C)c(=O)[nH]c2=O)C[C@@H]1O
inhibition (Escherichia coli B [4]): 0%
inhibition (Escherichia coli B [12]): 0%

CCC(=O)NCC(O)[C@H]1O[C@@H](n2cc(C)c(=O)[nH]c2=O)C[C@@H]1O (single isomer, unassigned; less polar)
Ki [5]: 850 µM

CCCC(=O)NC[C@H]1O[C@@H](n2cc(C)c(=O)[nH]c2=O)C[C@@H]1O
inhibition (Escherichia coli B [3]): 0%
inhibition (Escherichia coli B [4]): 0%

CC(=O)Nc1cn([C@H]2C[C@H](O)[C@@H](CO)O2)c(=O)[nH]c1=O
inhibition (Escherichia coli B [3]): 15%
inhibition (Escherichia coli B [12]): 15%

CCSC[C@H]1O[C@@H](n2cc(C)c(=O)[nH]c2=O)C[C@@H]1O
Activity (Escherichia coli B [6]): 70%
Activity (Escherichia coli B [8]): 46%
Activity (Escherichia coli B [13]): 63%

Cc1cn([C@H]2C[C@H](O)[C@@H](CSCCCC(=O)O)O2)c(=O)[nH]c1=O
Activity (Escherichia coli B [6]): 61%
Activity (Escherichia coli B [7]): 35%
Activity (Escherichia coli B [8]): 62%
Activity (Escherichia coli B [13]): 60%

CCCCCCNC[C@H]1O[C@@H](n2cc(C)c(=O)[nH]c2=O)C[C@@H]1O
Ki [5]: 2600 µM

CCCCCn1c(=O)c(C)cn([C@H]2C[C@H](O)[C@@H](CO)O2)c1=O
IC50 [11]: 650 µM
inhibition (Escherichia coli B [3]): 45%
inhibition (Escherichia coli B [4]): 59%

CC(=O)NCC(O)[C@H]1O[C@@H](n2cc(C)c(=O)[nH]c2=O)C[C@@H]1O (mixture of isomers)
Ki [5]: 2000 µM

Cc1cn([C@H]2C[C@H](N)[C@@H](CO)O2)c(=O)[nH]c1=O [3-AMINO- 3-DEOXYTHYMIDINE]
IC50 [11]: 2750 µM

CCNc1cn([C@H]2C[C@H](O)[C@@H](CO)O2)c(=O)[nH]c1=O
inhibition (Escherichia coli B [3]): 0%
inhibition (Escherichia coli B [12]): 0%

CCC(=O)NCC(O)[C@H]1O[C@@H](n2cc(C)c(=O)[nH]c2=O)C[C@@H]1O (single isomer, unassigned; more polar)
Ki [5]: 6600 µM

O=c1ccn([C@H]2C[C@H](O)[C@@H](CO)O2)c(=O)[nH]1 [DEOXYURIDINE]
Ki [5]: 290 µM

CCNc1ccn([C@H]2C[C@H](O)[C@@H](CO)O2)c(=O)n1
inhibition (Escherichia coli B [3]): 0%
inhibition (Escherichia coli B [12]): 0%

CC(=O)N[C@H]1C[C@H](n2cc(C)c(=O)[nH]c2=O)O[C@@H]1CO
IC50 [11]: 6100 µM
